Columns and labels:
[1] = tested on: PCNA replication foci in NIH3T3 cells; type: cell-based, murine; settings: for Small foci (CFP-PCNA) / Large foci (CFP-PCNA) / Mid Foci (CFP-PCNA): CFP channel (CFP-PCNA) in cells co-expressing the hEXO1 protein, 50 co-transfected cells; for Small foci (CFP-PCNA): early S-phase foci; for Large foci (CFP-PCNA): late S-phase foci; for Mid Foci (CFP-PCNA): mid S-phase foci; for foci formation and co-localization with PCNA during S-phase: NIH3T3 cells co-transfected with CFP-PCNA, 24–48 h; for sub-cellular localization: NIH3T3 cells, confocal imaging
Summary of the method: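 Murine NIH3T3 cells were kept in DMEM with 10% FBS and penicillin/streptomycin at 37 °C, 10% CO₂. Cells (2*10⁵ per glass-bottom dish) were seeded 24 h before ExGen500 co-transfection with 3 μg total plasmid (CFP-PCNA plus YFP fusion). Confocal imaging at 24–48 h. Co-transfected cells were counted and binned by pattern, e.g. "no foci" (diffuse CFP-PCNA, diffuse nuclear YFP).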

hMLH1 [2] = assay: Interaction of hEXO1 variants with hMLH1; type: binding, human; settings: GST-hMLH1 pull-down, 35S-labeled IVTT protein; Fig. S1
hMLH1 [3] = settings: MIP-box mutant; ref [52]; cited from earlier work
[4] = tested on: laser induced DNA double strand breaks in HeLa cells; type: cell-based; settings: laser irradiation
[5] = tested on: laser induced DNA double strand breaks in HeLa cells; settings: NLS mutant, ref [43]; cited from earlier work

Molecule	Small foci (CFP-PCNA) [1]	Large foci (CFP-PCNA) [1]	Mid Foci (CFP-PCNA) [1]	foci formation and co-localization with PCNA during S-phase [1]	sub-cellular localization [1]	hMLH1 interaction (hMLH1 [2])	further results
YFP-hEXO1-S702X: COOH-terminally truncated version of YFP-hEXO1, truncated from amino acid 702 (protein, UniProt Q9UQ84 1-701, looked up, fragment, N-terminal YFP tag) MGIQGLLQFIKEASEPIHVRKYKGQVVAVDTYCWLHKGAIACAEKLAKGEPTDRYVGFCMKFVNMLLSHGIKPILVFDGCTLPSKKEVERSRRERRQANLLKGKQLLREGKVSEARECFTRSINITHAMAHKVIKAARSQGVDCLVAPYEADAQLAYLNKAGIVQAIITEDSDLLAFGCKKVILKMDQFGNGLEIDQARLGMCRQLGDVFTEEKFRYMCILSGCDYLSSLRGIGLAKACKVLRLANNPDIVKVIKKIGHYLKMNITVPEDYINGFIRANNTFLYQLVFDPIKRKLIPLNAYEDDVDPETLSYAGQYVDDSIALQIALGNKDINTFEQIDDYNPDTAMPAHSRSHSWDDKTCQKSANVSSIWHRNYSPRPESGTVSDAPQLKENPSTVGVERVISTKGLNLPRKSSIVKRPRSAELSEDDLLSQYSLSFTKKTKKNSSEGNKSLSFSEVFVPDLVNGPTNKKSVSTPPRTRNKFATFLQRKNEESGAVVVPGTRSRFFCSSDSTDCVSNKVSIQPLDETAVTDKENNLHESEYGDQEGKRLVDTDVARNSSDDIPNNHIPGDHIPDKATVFTDEESYSFESSKFTRTISPPTLGTLRSCFSWSGGLGDFSRTPSPSPSTALQQFRRKSDSPTSLPENNMSDVSQLKSEESSDDESHPLREEACSSQSQESGEFSLQSSNASKLSQCSSKDSD	18%	8%	20%	none of the variant proteins were able to form foci or co-localize with PCNA during S-phase	strictly nuclear	sustain partial hMLH1 interaction	–
hEXO1-S702X; Δ423–507: truncated from amino acid 702 with internal deletion between amino acids 423 and 507; depleted of two hMLH1 interaction regions (protein, 35S-cysteine label) MGIQGLLQFIKEASEPIHVRKYKGQVVAVDTYCWLHKGAIACAEKLAKGEPTDRYVGFCMKFVNMLLSHGIKPILVFDGCTLPSKKEVERSRRERRQANLLKGKQLLREGKVSEARECFTRSINITHAMAHKVIKAARSQGVDCLVAPYEADAQLAYLNKAGIVQAIITEDSDLLAFGCKKVILKMDQFGNGLEIDQARLGMCRQLGDVFTEEKFRYMCILSGCDYLSSLRGIGLAKACKVLRLANNPDIVKVIKKIGHYLKMNITVPEDYINGFIRANNTFLYQLVFDPIKRKLIPLNAYEDDVDPETLSYAGQYVDDSIALQIALGNKDINTFEQIDDYNPDTAMPAHSRSHSWDDKTCQKSANVSSIWHRNYSPRPESGTVSDAPQLKENPSTVGVERVISTKGLNLPRKSSIVKRPRSCSSDSTDCVSNKVSIQPLDETAVTDKENNLHESEYGDQEGKRLVDTDVARNSSDDIPNNHIPGDHIPDKATVFTDEESYSFESSKFTRTISPPTLGTLRSCFSWSGGLGDFSRTPSPSPSTALQQFRRKSDSPTSLPENNMSDVSQLKSEESSDDESHPLREEACSSQSQESGEFSLQSSNASKLSQCSSKDSD	–	–	–	–	–	incapable of hMLH1 interaction	–
hEXO1-Δ423–507: internal deletion variant (protein, 35S-cysteine label; left off: myc, C-terminal, state not stated | His6, C-terminal, state not stated) MGIQGLLQFIKEASEPIHVRKYKGQVVAVDTYCWLHKGAIACAEKLAKGEPTDRYVGFCMKFVNMLLSHGIKPILVFDGCTLPSKKEVERSRRERRQANLLKGKQLLREGKVSEARECFTRSINITHAMAHKVIKAARSQGVDCLVAPYEADAQLAYLNKAGIVQAIITEDSDLLAFGCKKVILKMDQFGNGLEIDQARLGMCRQLGDVFTEEKFRYMCILSGCDYLSSLRGIGLAKACKVLRLANNPDIVKVIKKIGHYLKMNITVPEDYINGFIRANNTFLYQLVFDPIKRKLIPLNAYEDDVDPETLSYAGQYVDDSIALQIALGNKDINTFEQIDDYNPDTAMPAHSRSHSWDDKTCQKSANVSSIWHRNYSPRPESGTVSDAPQLKENPSTVGVERVISTKGLNLPRKSSIVKRPRSCSSDSTDCVSNKVSIQPLDETAVTDKENNLHESEYGDQEGKRLVDTDVARNSSDDIPNNHIPGDHIPDKATVFTDEESYSFESSKFTRTISPPTLGTLRSCFSWSGGLGDFSRTPSPSPSTALQQFRRKSDSPTSLPENNMSDVSQLKSEESSDDESHPLREEACSSQSQESGEFSLQSSNASKLSQCSSKDSDSEESDCNIKLLDSQSDQTSKLRLSHFSKKDTPLRNKVPGLYKSSSADSLSTTKIKPLGPARASGLSKKPASIQKRKHHNAENKPGLQIKLNELWKNFGFKKDSEKLPPCKKPLSPVRDNIQLTPEAEEDIFNKPECGRVQRAIFQ	–	–	–	–	–	sustain partial hMLH1 interaction	–
YFP-hEXO1-F506A;F507A: MIP-box (putative PIP-box) substitution variant of YFP-hEXO1 (protein, UniProt Q9UQ84 1-846, looked up, variant F506A F507A, N-terminal YFP tag) Exonuclease 1: MGIQGLLQFIKEASEPIHVRKYKGQVVAVDTYCWLHKGAIACAEKLAKGEPTDRYVGFCMKFVNMLLSHGIKPILVFDGCTLPSKKEVERSRRERRQANLLKGKQLLREGKVSEARECFTRSINITHAMAHKVIKAARSQGVDCLVAPYEADAQLAYLNKAGIVQAIITEDSDLLAFGCKKVILKMDQFGNGLEIDQARLGMCRQLGDVFTEEKFRYMCILSGCDYLSSLRGIGLAKACKVLRLANNPDIVKVIKKIGHYLKMNITVPEDYINGFIRANNTFLYQLVFDPIKRKLIPLNAYEDDVDPETLSYAGQYVDDSIALQIALGNKDINTFEQIDDYNPDTAMPAHSRSHSWDDKTCQKSANVSSIWHRNYSPRPESGTVSDAPQLKENPSTVGVERVISTKGLNLPRKSSIVKRPRSAELSEDDLLSQYSLSFTKKTKKNSSEGNKSLSFSEVFVPDLVNGPTNKKSVSTPPRTRNKFATFLQRKNEESGAVVVPGTRSRAACSSDSTDCVSNKVSIQPLDETAVTDKENNLHESEYGDQEGKRLVDTDVARNSSDDIPNNHIPGDHIPDKATVFTDEESYSFESSKFTRTISPPTLGTLRSCFSWSGGLGDFSRTPSPSPSTALQQFRRKSDSPTSLPENNMSDVSQLKSEESSDDESHPLREEACSSQSQESGEFSLQSSNASKLSQCSSKDSDSEESDCNIKLLDSQSDQTSKLRLSHFSKKDTPLRNKVPGLYKSSSADSLSTTKIKPLGPARASGLSKKPASIQKRKHHNAENKPGLQIKLNELWKNFGFKKDSEKLPPCKKPLSPVRDNIQLTPEAEEDIFNKPECGRVQRAIFQ	4%	0%	0%	unable to associate with PCNA in replication foci	higher degree of cytoplasmic distribution	–	effect of expression on S-phase distribution ([1]; NIH3T3 cells co-expressing CFP-PCNA): only very few S-phase cells, co-expressing this variant and PCNA were observed; influence of mutation on hEXO1 hMLH1 interaction (hMLH1 [3]): influence hEXO1 hMLH1 interactions
hEXO1-K418A: NLS mutant (protein, UniProt Q9UQ84 1-846, looked up, variant K418A, N-terminal YFP tag) Exonuclease 1: MGIQGLLQFIKEASEPIHVRKYKGQVVAVDTYCWLHKGAIACAEKLAKGEPTDRYVGFCMKFVNMLLSHGIKPILVFDGCTLPSKKEVERSRRERRQANLLKGKQLLREGKVSEARECFTRSINITHAMAHKVIKAARSQGVDCLVAPYEADAQLAYLNKAGIVQAIITEDSDLLAFGCKKVILKMDQFGNGLEIDQARLGMCRQLGDVFTEEKFRYMCILSGCDYLSSLRGIGLAKACKVLRLANNPDIVKVIKKIGHYLKMNITVPEDYINGFIRANNTFLYQLVFDPIKRKLIPLNAYEDDVDPETLSYAGQYVDDSIALQIALGNKDINTFEQIDDYNPDTAMPAHSRSHSWDDKTCQKSANVSSIWHRNYSPRPESGTVSDAPQLKENPSTVGVERVISTKGLNLPRKSSIVARPRSAELSEDDLLSQYSLSFTKKTKKNSSEGNKSLSFSEVFVPDLVNGPTNKKSVSTPPRTRNKFATFLQRKNEESGAVVVPGTRSRFFCSSDSTDCVSNKVSIQPLDETAVTDKENNLHESEYGDQEGKRLVDTDVARNSSDDIPNNHIPGDHIPDKATVFTDEESYSFESSKFTRTISPPTLGTLRSCFSWSGGLGDFSRTPSPSPSTALQQFRRKSDSPTSLPENNMSDVSQLKSEESSDDESHPLREEACSSQSQESGEFSLQSSNASKLSQCSSKDSDSEESDCNIKLLDSQSDQTSKLRLSHFSKKDTPLRNKVPGLYKSSSADSLSTTKIKPLGPARASGLSKKPASIQKRKHHNAENKPGLQIKLNELWKNFGFKKDSEKLPPCKKPLSPVRDNIQLTPEAEEDIFNKPECGRVQRAIFQ	–	–	–	–	–	–	nuclear translocation in response to laser induced DNA damage [4]: translocated from the cytoplasm into the nucleus in response to laser induced DNA damage; nuclear localization in untreated cells [5]: excluded from the nucleus in untreated cells

Source: PMC4586255 (DNA repair, 2010)
